Data from ChEMBL document CHEMBL4304750, “Novel Anthraquinone Compounds Induce Cancer Cell Death through Paraptosis” (ACS Med Chem Lett, 2019).
The source made the active and inactive calls.

What was measured:
Type in all cases: functional, cell-based
SMMC-7721 [1] = assay: Induction of cytoplasmic vacuolation in human SMMC7721 cells at 10 uM incubated for 48 hrs by phase contrast microscopy
SMMC-7721 [2] = assay: Decrease in p62 expression level in human SMMC7721 cells by Western blot analysis
SMMC-7721 [3] = assay: Induction of paraptosis in human SMMC7721 cells assessed as increase in LC3-II/LC3-I expression ratio by Western blot analysis
SMMC-7721 [4] = assay: Induction of paraptosis in human SMMC7721 cells assessed as increase in GRP78 expression by Western blot analysis
HepG2 [5] = assay: Induction of cell vacuole formation in human HepG2 cells at 5 uM incubated for 24 hrs by phase contrast microscopy
HepG2 [6] = assay: Antiproliferative activity against human HepG2 cells assessed as reduction in cell viability incubated for 48 hrs by MTT assay
CNE-2 [7] = assay: Induction of cell vacuole formation in human CNE2 cells at 5 uM incubated for 24 hrs by phase contrast microscopy
CNE [8] = assay: Induction of cell vacuole formation in human CNE1 cells at 5 uM incubated for 24 hrs by phase contrast microscopy
CNE-2 [9] = assay: Antiproliferative activity against human CNE2 cells assessed as reduction in cell viability incubated for 48 hrs by MTT assay
CNE [10] = assay: Antiproliferative activity against human CNE1 cells assessed as reduction in cell viability incubated for 48 hrs by MTT assay
SMMC-7721 [11] = assay: Induction of apoptosis with PS translocation in human SMMC7721 cells at 3 to 10 uM incubated for 48 hrs by Annexin V-FITC and propidium iodide staining based flow cytometry
Method in brief: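 After 48 h treatment, SMMC-7721 cells were collected, stained with annexin V-FITC plus PI, and analysed by flow cytometry for PS externalization/apoptotic fraction.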

SMMC-7721 [12] = assay: Antiproliferative activity against human SMMC7721 assessed as reduction in cell viability incubated for 48 hrs by MTT assay
SMMC-7721 [13] = assay: Induction of cell vacuole formation in human SMMC7721cells at 5 uM incubated for 24 hrs by phase contrast microscopy
SMMC-7721 [14] = assay: Induction of cytoplasmic vacuolation in human SMMC7721 cells assessed as vacuolar cell formation and appearance of apoptotic cells at 3 to 10 uM incubated for 48 hrs by phase contrast microscopy

O=C(O)c1cc(OCc2ccccc2)c2c(c1)C(=O)c1cccc(OCc3ccccc3)c1C2=O
active: Activity (SMMC-7721 [1]) | Activity (SMMC-7721 [4])
inactive: inhibition (SMMC-7721 [2]) | Activity (SMMC-7721 [3])

O=C(O)c1cc(O)c2c(c1)C(=O)c1cccc(O)c1C2=O
inactive: inhibition (SMMC-7721 [2]) | Activity (SMMC-7721 [3]) | Activity (SMMC-7721 [4])

O=C(OCCN1CCCCC1)c1cc(OCc2ccccc2)c2c(c1)C(=O)c1cccc(OCc3ccccc3)c1C2=O
active: Activity (HepG2 [5]) | inhibition (HepG2 [6]) | Activity (CNE-2 [7]) | Activity (CNE [8]) | inhibition (CNE-2 [9]) | inhibition (CNE [10]) | Activity (SMMC-7721 [11]) | inhibition (SMMC-7721 [12]) | Activity (SMMC-7721 [13]) | Activity (SMMC-7721 [14])
